A short description of data set [1]: Auc (0 to infinity) in Sprague-Dawley rat at 10 mg/kg, iv by LC-MS/MS analysis. In kind it is ADME, organism-based. The arrangement: dose 10 mg/kg, time infinity, route intravenous. As to conditions: in vivo. Put shortly: (§1)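 Male SD rats, 8 weeks old, given 10 mg/kg intravenously (n = 4). Plasma mixed with carbamazepine internal standard in acetonitrile, vortexed, centrifuged at 10,000×g, and the supernatant analysed by LC-MS/MS. Parameters reported as mean ± SD.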

A short description of data set [2]: Ratio of drug level in brain to plasma in Sprague-Dawley rat at 10 mg/kg, iv at 2 hrs post dose by LC-MS/MS analysis. In kind it is ADME, organism-based. As to conditions: brain and plasma, read-out: BPR. Put shortly:
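After intravenous dosing at 10 mg/kg in male SD rats, brain and plasma were sampled at 2 h. Each was mixed with carbamazepine internal standard in acetonitrile and analysed by LC-MS/MS.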

The target in data set [3] is Translocator protein (Homo sapiens, UniProt P30536). The experiment in a line: Binding affinity to recombinant human TSPO by SPR assay. Put shortly: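 Biacore T200 at 25 °C with recombinant human TSPO (18 kDa) amine-coupled to a CM5 chip in 10 mM sodium acetate pH 4.5, giving 4000–6000 RU. Compounds from 10 mM DMSO stocks were diluted in PBS-P; running buffer held 1.0% DMSO. Five concentrations, 0.01–5 µM, were injected at 50 µL/min (120 s contact, 300 s dissociation), with blanks and regeneration. KD reported.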
Translocator protein (Homo sapiens, UniProt P30536), sequence (P30536 whole entry): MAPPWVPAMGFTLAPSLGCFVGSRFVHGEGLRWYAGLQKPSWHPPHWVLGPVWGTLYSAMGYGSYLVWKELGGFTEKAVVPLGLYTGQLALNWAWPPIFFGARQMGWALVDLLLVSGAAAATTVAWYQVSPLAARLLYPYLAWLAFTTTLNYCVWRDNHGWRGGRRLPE
Background: SPR reads the build-up and loss of mass on a sensor chip optically.

The nature of data set [4]: Drug excretion in Sprague-Dawley rat at 10 mg/kg, po by LC-MS/MS analysis. In kind it is ADME, organism-based. As to conditions: in vivo, read-out: Drug excretion.
Data set [5] is described as follows: Total clearance in Sprague-Dawley rat at 10 mg/kg, iv by LC-MS/MS analysis. The data set is classed as ADME, organism-based. As to conditions: in vivo. The gist of the method:
as §1

Data set [6] is described as follows: Oral bioavailability in Sprague-Dawley rat at 10 mg/kg by LC-MS/MS analysis. In kind it is ADME, organism-based. To be noted: in vivo. Put shortly: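 Male SD rats, 8 weeks old, acclimatised at least 1 week; compound dissolved at 10 mg/2 mL in N-methyl-2-pyrrolidone/Tween80/water (1:2:7) by 5 min sonication, given 10 mg/kg by oral gavage at 2 mL/kg (n = 5). Heart-puncture blood drawn at 30 min and 3 h, plasma spun and stored at -70 °C. Samples mixed with carbamazepine internal standard in acetonitrile and assayed by LC-MS/MS.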

Data set [7] addresses Translocator protein (Mus musculus) (UniProt P50637). Briefly: Inhibition of TSPO in mouse HT22 cells assessed as protection against amyloid beta (1 to 42)-induced mitochondrial membrane potential loss by measuring recovery of ATP production at 5 uM preincubated for 10 mins followed by amyloid beta (1 to 42) addition measured after 7 hrs by luciferase reporter gene assay relative to control. As to conditions: HT-22. The arrangement: scale not given: the % may be the effect or the level left. In kind it is cell-based. The gist of the method:
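HT22 cells at 7000 per well were given compound (5 µM) for 10 min at 37 °C, then Aβ1-42 (5 µM) or DMSO vehicle, and incubated 7 h. Cells were washed, lysed in 1% Triton X-100, and protein-equalised by BCA. ATP was measured by luciferin/luciferase luminescence and normalised to vehicle.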
For orientation: In a reporter assay the amount or activity of a reporter protein is the signal.

The target of data set [8] is Voltage-gated inwardly rectifying potassium channel KCNH2 (Homo sapiens, UniProt Q12809). Briefly: Inhibition of human ERG expressed in CHOK1 cells by automated patch clamp method. In kind it is cell-based, CHO-K1.
Voltage-gated inwardly rectifying potassium channel KCNH2, sequence (Q12809 whole entry): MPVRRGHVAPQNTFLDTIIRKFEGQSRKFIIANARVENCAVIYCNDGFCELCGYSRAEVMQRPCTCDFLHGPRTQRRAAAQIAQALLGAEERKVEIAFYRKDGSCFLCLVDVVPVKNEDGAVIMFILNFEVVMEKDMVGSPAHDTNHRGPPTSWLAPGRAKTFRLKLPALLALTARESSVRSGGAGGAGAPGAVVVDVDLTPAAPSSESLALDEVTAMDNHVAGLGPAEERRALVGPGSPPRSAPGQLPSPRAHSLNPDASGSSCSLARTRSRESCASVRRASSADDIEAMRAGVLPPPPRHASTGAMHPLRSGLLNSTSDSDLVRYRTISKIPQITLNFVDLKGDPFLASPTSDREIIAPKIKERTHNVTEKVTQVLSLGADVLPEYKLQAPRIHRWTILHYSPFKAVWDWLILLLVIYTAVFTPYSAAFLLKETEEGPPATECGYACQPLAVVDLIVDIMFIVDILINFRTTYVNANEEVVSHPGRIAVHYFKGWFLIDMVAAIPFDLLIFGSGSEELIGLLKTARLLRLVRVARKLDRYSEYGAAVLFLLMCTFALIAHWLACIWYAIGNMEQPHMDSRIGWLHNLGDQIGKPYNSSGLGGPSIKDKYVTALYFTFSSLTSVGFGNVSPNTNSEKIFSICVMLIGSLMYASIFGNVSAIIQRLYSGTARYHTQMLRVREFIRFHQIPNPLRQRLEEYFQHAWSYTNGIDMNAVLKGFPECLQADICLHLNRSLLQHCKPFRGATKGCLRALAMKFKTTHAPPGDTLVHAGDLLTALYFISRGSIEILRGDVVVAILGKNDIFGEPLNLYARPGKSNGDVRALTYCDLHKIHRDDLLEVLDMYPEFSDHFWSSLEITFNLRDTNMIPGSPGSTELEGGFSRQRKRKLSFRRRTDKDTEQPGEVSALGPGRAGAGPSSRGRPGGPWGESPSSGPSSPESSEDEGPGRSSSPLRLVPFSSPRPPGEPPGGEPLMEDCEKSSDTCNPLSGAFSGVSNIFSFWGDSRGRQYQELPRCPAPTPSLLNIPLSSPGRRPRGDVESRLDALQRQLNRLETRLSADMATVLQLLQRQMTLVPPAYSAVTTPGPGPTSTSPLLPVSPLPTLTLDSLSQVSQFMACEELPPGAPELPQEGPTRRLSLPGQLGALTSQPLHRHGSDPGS
Data set [9] is described as follows: AUClast in Sprague-Dawley rat at 10 mg/kg, iv by LC-MS/MS analysis. Also on record: dose 10 mg/kg, route intravenous, time 0 - last. In kind it is ADME, organism-based. As to conditions: in vivo. Put shortly:
as §1

For data set [10], the target named is CYP3A4 (Homo sapiens, UniProt P08684). Briefly: Inhibition of recombinant human CYP3A4 expressed in baculosomes coexpressing rabbit NADPH-P450 reudctase assessed as residual activity at 10 uM preincubated for 5 mins followed by substrate and NADP+ addition measured after 20 mins by fluorescence assay relative to control. In kind it is ADME. As to conditions: read-out: Activity. The gist of the method:
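Vivid CYP450 kit: recombinant human CYP isozyme in Baculosomes with rabbit NADPH-P450 reductase, plus regeneration system (3.3 mM glucose-6-phosphate, 0.3 U/mL G6PDH in 100 mM potassium phosphate, pH 8.0). Mixture preincubated with sample for 5 min at 37 °C. Vivid substrate and 0.1 mM NADP+ were then added, and remaining activity read by fluorescence after 20 min.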

Data set [11] can be described thus: MRT in Sprague-Dawley rat at 10 mg/kg, iv by LC-MS/MS analysis. In kind it is ADME, organism-based. As to conditions: in vivo. Put shortly:
as §1

In data set [12] the target is Translocator protein (Rattus norvegicus, UniProt P16257). Briefly: Displacement of [3H]PK11195 from TSPO in Sprague-Dawley rat cerebral cortex membranes after 60 mins by microbeta liquid scintillation counting method. The arrangement: species or system Membrane. Background: Loss of bound radioactivity is the signal in a displacement assay; it reports binding, not function.
Translocator protein (Rattus norvegicus, UniProt P16257), sequence (P16257 whole entry, looked up): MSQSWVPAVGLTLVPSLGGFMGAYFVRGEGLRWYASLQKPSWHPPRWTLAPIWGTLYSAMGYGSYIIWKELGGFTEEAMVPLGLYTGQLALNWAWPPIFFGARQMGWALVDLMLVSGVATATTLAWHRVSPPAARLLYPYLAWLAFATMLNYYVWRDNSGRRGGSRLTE

Data set [13] in a line: Cytotoxicity against mouse HT22 cells assessed as cell viability at 5 uM after 24 hrs by MTT assay relative to control. In kind it is toxicity, HT-22. To be noted: read-out: Activity. Put shortly:
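MTT was added for 2 h, then solubilising solution (10% Triton X-100 in isopropanol with 0.1 M HCl) for 2 h more. Absorbance read at 560 nm; % inhibition normalised to vehicle, and viability taken from compound-only wells.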

A short description of data set [14]: Drug excretion in Sprague-Dawley rat at 10 mg/kg, iv by LC-MS/MS analysis. In kind it is ADME, organism-based. To be noted: in vivo, read-out: Drug excretion.

Structures are written as SMILES. Bounds are passed on as bounds.

CYP3A4, sequence (P08684 whole entry): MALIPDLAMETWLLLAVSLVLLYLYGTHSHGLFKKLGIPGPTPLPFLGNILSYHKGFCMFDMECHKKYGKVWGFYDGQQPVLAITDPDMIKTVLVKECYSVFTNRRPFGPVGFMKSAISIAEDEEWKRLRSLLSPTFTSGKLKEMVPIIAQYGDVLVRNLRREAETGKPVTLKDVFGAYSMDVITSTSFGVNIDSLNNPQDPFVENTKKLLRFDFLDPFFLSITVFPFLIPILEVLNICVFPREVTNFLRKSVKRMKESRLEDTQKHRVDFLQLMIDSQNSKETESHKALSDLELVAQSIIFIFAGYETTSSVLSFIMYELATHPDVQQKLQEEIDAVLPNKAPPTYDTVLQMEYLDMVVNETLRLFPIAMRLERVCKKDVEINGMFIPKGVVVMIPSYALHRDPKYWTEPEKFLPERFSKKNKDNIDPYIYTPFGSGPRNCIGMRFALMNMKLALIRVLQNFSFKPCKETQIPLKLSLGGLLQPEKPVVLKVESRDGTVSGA
Translocator protein (Mus musculus), sequence (P50637 whole entry, looked up): as the sequence (P16257 whole entry, looked up) above, with S2P, Q3E, I67V, E77D, V110A, M113L, M149V, T168P counted along it

The term AUC(0-inf) denotes the area under the concentration-time curve extrapolated to infinity. In general, Kd refers to the equilibrium constant for the complex coming apart. What is called clearance is the volume of plasma or blood freed of the substance per unit of time. By bioavailability is commonly meant the share of a dose that reaches the circulation, judged against a reference dose that is usually intravenous. A word on the IC50: it is the concentration that inhibits the measured activity by half. Usually AUC(0-t) stands for exposure summed from dosing to a finite time, without extrapolation to infinity. The term MRT denotes the average time that molecules of a dose stay in the body. The term Ki denotes a measure of affinity in units of concentration, obtained from inhibition or displacement. On to `Cc1ccc(C(C)C)cc1NC(=O)Cn1c(Cc2c(Cl)cccc2Cl)nc2ccccc21`, for which the AUC(0-inf) in data set [1] is 1850 ng·h/mL. Moreover, in data set [2], the Kp at 2 h worked out at 2.88. In addition, in data set [3], the Kd stood at 108 nM. Moreover, the dose excreted in data set [4] stood at 0.01%; in data set [14], 0.03%. In data set [5], this molecule came in with a clearance of 54.5 mL/min/kg. For the same molecule, the bioavailability in [6] was determined as 3.7%. In [7], the Activity turned out to be 95%. Moreover, the IC50 was above 100000 nM in [8] and 74.3 nM in data set [12]. This molecule gave an AUC(0-t) in data set [9] of 1750 ng·h/mL. Also, the activity at 20 min, 10 µM in [10] is 224%. The molecule also gave an MRT in data set [11] of 1.12 h. The molecule also came in with an inhibition constant (Ki) in data set [12] of 22.8 nM. The viability at 24 h, 5 µM in data set [13] lay within 88 to 109%.

The values above are taken from ChEMBL document CHEMBL3877298, “Discovery of benzimidazole derivatives as modulators of mitochondrial function: A potential treatment for Alzheimer's disease” (Eur J Med Chem, 2017).
